Compound activity: PubChem BioAssay, several laboratories
Only some compounds are listed: those with a hit (about 3.9% of all), similar ones and a draw of the others.
NF-kB neuron act = activators of NF-kB expression in neurons, primary screen, cell-based, HTS | human neuronal cells, NF-kB reporter expression; stronger effect = higher value | fold change at 12.5 µM | 190,000 compounds, 1.6% hits | AID 1239, 2008; in the data active means fold change above about 3.3
STAT1 act-1 = STAT1 signaling activators, primary screen, cell-based, HTS, luciferase reporter; AID 932, 2007; NIH 3T3 STAT1-luciferase reporter, IFN-gamma, luminescence; 100% = IFN-gamma alone, no compound; activation (% of control), % at 5.5 µM; 200,000 compounds, 2.6% hits;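 active means activation above the screen-wide mean activation plus 3 SD, cut at about 130% in these data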;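 further: raw ratio to IFN-gamma control signal so 100% means no change and 0% no light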
STAT3 act-1 = IL-6 driven STAT3 reporter potentiators, primary screen, U3A cells, luciferase, luminescence, MLSCN library. IL-6 STAT3-luciferase reporter; 100% = signal with IL-6 EC80 alone. activation (% of control), % at 5.6 µM. 190,000 compounds, 0.91% hits. AID 871, 2007;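 active means activation above the screen-wide mean of compound activation plus 3 SD, cut at about 130% in these data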;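 further: 0% = background luminescence of wells with medium and substrate only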
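Material: STAT1-lacking human U3A cells, STAT3 luciferase reporter | Benchmarks: IL-6-only wells as 100% reference | Probe or stimulus: IL-6 (33 ng/mL) | Timing: Compound 1 h, then IL-6 6 h at 37 °C | Detection: Luminescence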
APP 5'UTR act = activators of APP 5'UTR luciferase reporter, primary screen, SH-SY5Y cells | SH-SY5Y APP 5'UTR luciferase reporter, luminescence; zero percent = DMSO vehicle wells | 190,000 compounds, 1% hits | activation, % at 2 µM;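 active means activation above a set limit, based on mean plus 3 SD of controls, cut at about 140% in these data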
STAT1 blocker = STAT1 signaling inhibitors, primary screen, cell-based, HTS, luciferase reporter; NIH 3T3 STAT1-luciferase reporter, IFN-gamma, luminescence; inhibition, % at 5.5 µM; 200,000 compounds, 0.35% hits; AID 920, 2007;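 active means inhibition above a set limit, the mean inhibition across all tested compounds plus 3 SD, cut at about 34% in these data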;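 further: 0% = IFN-gamma with DMSO and 100% = IFN-gamma with 300 µM nifuroxazide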
Pf gametocyte = late stage P. falciparum gametocyte viability inhibitors, primary screen, ATP luminescence, HTS | P. falciparum stage V gametocytes, 24 h | inhibition, % at 10.9 µM | 150,000 compounds, 0.065% hits | AID 743093, 2013;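 active means inhibition above the mean plus 3 SD of compounds within the control limits, set per campaign, cut at about 38% in these data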;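 further: 0% = DMSO wells and 100% = medium only without gametocytes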
STAT3 act-2 = STAT3 reporter potentiators, retest of hits, confirmation, U3A cells, luciferase, luminescence. 1,200 compounds, 64% hits. AID 1267, 2008. IL-6 potentiation; U3A cells lack STAT1; 100 means same as IL-6 alone. shares compounds with STAT3 act-1. potentiation (% of control), % at 5.7 µM;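 active means percent activation of the STAT3 luciferase reporter above a set limit taken from the earlier primary screen, cut at about 130% in these data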;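 further: 0% = background signal of medium plus substrate and 100% = median of IL-6 with DMSO wells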
NFkB act STAT3ct = NF-kB reporter activators in human cells, counter-screen for STAT3 activator project. NF-kappaB reporter activation. activation (% of control), % at 5.7 µM. shares compounds with STAT3 act-1. 1,200 compounds, 11% hits; in the data active means activation above about 120%;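 further: reporter induced by TNF-alpha stimulation; 100% = median of stimulated DMSO wells and 0% = no signal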
STAT1 act-2 = STAT1 reporter activators, IFN-gamma induced, counter-screen for STAT3 activator project, cell-based, NIH 3T3, luciferase luminescence; activation (% of control), % at 5.7 µM; NIH 3T3 STAT1-luciferase reporter; 1,200 compounds, 13% hits; AID 1318, 2008; shares compounds with STAT3 act-1;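 active means activation above the solvent-only control well mean plus 3 SD, set per screening run, cut at about 120% in these data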;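 further: 100% = IFN-gamma with DMSO median signal so 100% means no change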
Numbers without * were called inactive; / = no result shown.

SMILES	NF-kB neuron act	STAT1 act-1	STAT3 act-1	APP 5'UTR act	STAT1 blocker	Pf gametocyte	STAT3 act-2	NFkB act STAT3ct	STAT1 act-2
CC1=Nc2cc(C(=O)O)ccc2Sc2ccc(C)cc21	0.96	109.2	99.4	9.0	-11.0	-14.7	/	/	/
O=C(CSc1nnc2c3ccccc3c3ccccc3c2n1)Nc1ccccc1	1.71	88.3	157.7*	1.3	13.0	/	162.0*	105.3	92.4
O=C(O)c1nn(CCSc2ccccc2F)c(=O)c2ccccc12	/	/	/	/	/	7.2	/	/	/
Cn1c(=O)c(-c2ccccc2)nc2ccccc21	1.16	107.3	141.4*	9.3	-4.9	16.6	117.2	107.2	103.2
CC(C)C(=O)N1CCN(c2ccccc2NC(=O)c2ccc(C#N)cc2F)CC1	0.84	103.4	136.7*	24.6	-4.9	2.1	138.5*	119.0	110.8
CCNC(=O)c1ccccc1SCc1ccccc1	1.07	108.3	102.3	20.9	-11.1	-3.4	/	/	/
CCOc1ccc(NC(=O)CN(C)CC(=O)Nc2ccccc2SC)cc1OCC	1.25	108.1	111.6	-12.2	-8.9	11.0	/	/	/
Cc1cc(C)n(C2CC(=O)N(c3ccc(Cl)c(Cl)c3)C2=O)n1 (stereo not given)	/	/	/	/	/	2.0	/	/	/
COc1ccc(CCC(=O)NCc2cn3ccccc3n2)cc1	/	/	/	/	/	-1.2	/	/	/
O=C(NCCSc1c[nH]c2ccccc12)c1ccco1	1.73	108.7	139.9*	-1.4	-9.7	/	121.2	110.1	133.3*
O=C(c1ccccc1)c1nn(-c2ccc(Cl)cc2)cc1C(=O)c1cc2ccccc2oc1=O	0.99	100.8	135.8*	6.2	-0.9	-61.4	120.6	102.0	104.5
Clc1ccc(/C(Cc2nc3ccccc3[nH]2)=N\Nc2ccccc2)cc1	2.64	136.0*	99.6	77.9	-42.7	3.6	/	/	/
CCN1CCC2(CC1)Oc1c(OC)cccc1C1CC(c3cccnc3)=NN12 (stereo not given)	/	/	/	/	/	9.0	/	/	/
COC(=O)c1sc2nc3c(cc2c1N)C(=O)CC(C)(C)C3	1.1	101.7	83.1	-11.1	-1.9	9.1	/	/	/
O=C(CCc1ccccc1)Nc1ccc(F)cc1F	1.8	108.9	97.8	-47.4	-9.7	-35.1	/	/	/
C/C(=N/NC(=O)c1ccccc1)C(=O)O	1.74	132.4*	102.8	0.7	-36.7	7.5	/	/	/
CC(=O)c1c(C)[nH]c(C(=O)Nc2ccc(C)c(C)c2)c1C	3.77*	138.3*	79.9	/	-41.5	/	/	/	/
CCOc1ccc(NC(=O)CN(C)CC(=O)Nc2cc(Cl)ccc2C#N)cc1OCC	0.76	87.3	154.0*	8.9	13.8	/	132.4	98.7	91.7
COc1ccc(C2=Nn3c(nnc3-c3ccccc3OC)SC2)cc1OC	1.42	95.0	149.9*	-95.8	5.5	-10.6	126.7	128.4*	94.3
Cc1ccc2c(c1)c1nnc(SCC(=O)Nc3ccc(N(C)C)cc3)nc1n2CC(=O)O	/	/	/	/	/	3.2	/	/	/
CCCCCCCN1CCN=C1Nc1ccccc1	/	/	/	/	/	-3.2	/	/	/
Cc1cccc(C)c1NC(=O)CN(C)CC(=O)Nc1cc(Cl)ccc1C#N	0.92	90.4	138.3*	-1.4	10.5	/	125.1	103.0	95.0
CC1CCN(C(=O)Cn2nnc(-c3ccc([N+](=O)[O-])cc3)n2)CC1	/	/	/	/	/	10.5	/	/	/
COc1cc(CC(=O)OCC(=O)N2CC(=O)Nc3ccccc32)cc(OC)c1OC	1.08	105.0	102.5	-0.5	-7.4	8.5	/	/	/
Nc1nc(Nc2ccccc2Br)nc(C(F)(F)F)n1	1.39	108.4	93.0	8.6	-8.0	/	/	/	/
SMILES	NF-kB neuron act	STAT1 act-1	STAT3 act-1	APP 5'UTR act	STAT1 blocker	Pf gametocyte	STAT3 act-2	NFkB act STAT3ct	STAT1 act-2
COc1cc(NC(=O)c2cc(-c3ccco3)on2)c(OC)cc1Cl	1.42	104.5	165.1*	-10.1	-4.9	/	145.4*	100.8	96.8
CC1S/C(=C(\C#N)C(=O)NCc2ccco2)N(Cc2ccco2)C1=O (stereo not given)	0.97	92.0	142.4*	-11.3	9.9	/	130.4	103.9	95.4
Cc1cc(O)ccc1Nc1nc(-c2cccnc2)cs1	/	/	/	/	/	17.6	/	/	/
CN1N=C(C(=O)N2CCc3c([nH]c4ccccc34)C2c2c(F)cccc2Cl)CCC1=O (stereo not given)	1.67	109.5	153.7*	22.4	-10.5	-10.9	149.6*	104.5	113.7
COC(=O)C(NC=O)C(O)(Cc1ccccc1)C(F)(F)F (stereo not given)	1.63	97.9	158.2*	-0.5	2.3	/	151.6*	106.2	101.3
CCCCNC(=O)COC(=O)c1c2c(nc3ccccc13)/C(=C/c1cccs1)CC2	0.7	75.8	99.4	60.0	27.5	/	/	/	/
COc1ccc(NC(=O)CCC(=O)NCc2ccco2)c([N+](=O)[O-])c1	/	/	/	/	/	4.4	/	/	/
Cc1nc(N)sc1-c1csc(N(C)c2ccc(O)cc2)n1	0.52	107.7	105.6	63.6	-9.4	/	/	/	/
O=c1c2ccccc2cnn1Cc1n[nH]c(=S)n1-c1ccc(Cl)cc1	0.9	101.1	86.6	-11.2	-1.2	-24.6	/	/	/
CC(=O)Nc1ccc2oc(C)nc2c1	1.14	106.9	99.6	15.4	-8.6	13.0	/	/	/
CNc1nc(C)c(C(=O)OCC(=O)OC)s1	1.29	109.6	106.0	-7.9	-8.9	/	/	/	/
Cc1ccc(N/N=C(\C#N)C(=N)N2CCCCC2)cc1	/	/	/	/	/	-7.7	/	/	/
CS(=O)(=O)N(CC(=O)N1CCCCCC1)c1cccc([N+](=O)[O-])c1	/	/	/	/	/	22.6	/	/	/
O=C(c1ccccc1)c1ccccc1C(=O)N1CCOCC1	1.06	92.6	97.8	-23.7	8.0	/	/	/	/
O=C(O)CCNc1cc2ccccc2cc1C(=O)O	1.06	99.5	142.3*	-22.3	-1.2	/	97.4	105.7	104.7
O=C(O)C(Cc1ccccc1)N1C(=O)c2cccc3cccc(c23)C1=O (stereo not given)	0.95	87.9	143.5*	4.9	11.6	-3.4	142.6*	104.9	92.8
COc1cccc(N=c2oc3ccc(OC)cc3cc2-c2nc3ccccc3[nH]2)c1	3.08	134.8*	151.4*	89.9	-37.9	-25.5	/	/	/
COc1ccc(C(=O)CC(=O)c2ccccc2)cc1	/	/	/	/	/	5.4	/	/	/
O=C(O)c1cc(Cl)c2ccccc2c1O	0.91	99.5	138.9*	29.5	4.0	-9.9	130.5	108.8	107.2
